High-throughput results: PubChem BioAssay, several laboratories
This is a sample that favours compounds with a hit; in the whole collection about 2.1% have one here.
DSG3 Ab inh: human desmoglein-3 autoantibody binding inhibition. P32926. 310,000 tested, 0.48% active. AID 588358. DSG3-coupled beads, scFv-anti-DSG3-GFP binding, flow cytometry; hits give low values. binding (percent of control), % at 10 µM;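 active = binding more than 3 SD below its plate's average and above zero; inconclusive = below that plate limit but binding exactly zero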;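 also: hits lower antibody fragment binding to DSG3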
p-CIP stab down: lowers stability of the mouse p/CIP coactivator protein; Q05BA5; 290,000 tested, 0.01% active; F442A p/CIP-EGFP cells, EGFP fluorescence, 16 h; decrease of EGFP signal, % at 10 µM;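 active = EGFP signal decrease of at least 30% at 10 µM or well 3 SD below plate mean, unless failing retest; inactive = the rest, including hits failing retest or dose response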
Target sequence (Q05BA5 1-1403): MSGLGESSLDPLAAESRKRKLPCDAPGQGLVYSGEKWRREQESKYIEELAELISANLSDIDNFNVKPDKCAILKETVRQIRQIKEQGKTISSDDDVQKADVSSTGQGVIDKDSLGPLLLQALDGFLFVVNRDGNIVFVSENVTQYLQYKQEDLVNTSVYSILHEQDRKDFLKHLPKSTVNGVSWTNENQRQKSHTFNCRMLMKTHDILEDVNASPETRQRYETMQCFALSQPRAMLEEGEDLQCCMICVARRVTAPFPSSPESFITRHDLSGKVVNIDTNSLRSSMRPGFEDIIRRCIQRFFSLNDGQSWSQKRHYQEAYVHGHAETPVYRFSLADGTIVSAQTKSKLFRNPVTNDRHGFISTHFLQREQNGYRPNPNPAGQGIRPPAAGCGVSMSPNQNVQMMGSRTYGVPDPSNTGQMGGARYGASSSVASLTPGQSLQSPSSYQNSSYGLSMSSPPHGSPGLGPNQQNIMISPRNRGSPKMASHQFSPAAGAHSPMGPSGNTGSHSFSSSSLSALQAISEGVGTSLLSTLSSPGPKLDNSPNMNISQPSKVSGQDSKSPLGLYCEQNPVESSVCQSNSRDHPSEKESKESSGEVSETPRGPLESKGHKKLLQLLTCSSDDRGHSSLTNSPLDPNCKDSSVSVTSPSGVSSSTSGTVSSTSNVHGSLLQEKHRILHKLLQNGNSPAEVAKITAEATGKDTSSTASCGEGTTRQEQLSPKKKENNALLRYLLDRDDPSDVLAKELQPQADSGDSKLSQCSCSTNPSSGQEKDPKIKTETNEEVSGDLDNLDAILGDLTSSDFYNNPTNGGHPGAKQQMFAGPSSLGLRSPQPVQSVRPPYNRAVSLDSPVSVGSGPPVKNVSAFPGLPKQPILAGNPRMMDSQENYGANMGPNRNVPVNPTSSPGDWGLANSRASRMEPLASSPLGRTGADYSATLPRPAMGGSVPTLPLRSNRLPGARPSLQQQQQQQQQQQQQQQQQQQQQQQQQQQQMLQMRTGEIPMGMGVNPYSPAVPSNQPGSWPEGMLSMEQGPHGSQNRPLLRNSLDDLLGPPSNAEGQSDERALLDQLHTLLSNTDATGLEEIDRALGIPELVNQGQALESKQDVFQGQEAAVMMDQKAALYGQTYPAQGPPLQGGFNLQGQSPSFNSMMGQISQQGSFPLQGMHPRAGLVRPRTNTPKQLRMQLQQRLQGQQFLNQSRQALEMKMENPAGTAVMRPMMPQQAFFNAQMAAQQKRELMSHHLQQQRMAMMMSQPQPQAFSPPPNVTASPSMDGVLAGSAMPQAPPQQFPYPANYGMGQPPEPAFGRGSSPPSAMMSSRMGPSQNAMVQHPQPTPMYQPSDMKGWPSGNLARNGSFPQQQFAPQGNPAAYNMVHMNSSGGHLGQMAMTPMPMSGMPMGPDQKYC
Runt-CBFb FRET: inhibitors of human RUNX1 Runt domain binding to CBFb | Q01196+Q13951 | Cerulean-Runt/Venus-CBFb FRET ratio 530/480, 1 h | inhibition, % at 20 µM | 220,000 tested, 0.46% active | AID 1496;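 active = inhibition over about 50% at 20 µM in the single-dose screen, limit read from the data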;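 also: 0% = DMSO wells and 100% = excess unlabeled CBFb competitor control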
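test system = Cerulean-Runt domain fusion protein, energy donor | probe or stimulus = Venus-CBFb binding partner, 100 nM | incubation = two 1 h room-temperature incubations shielded from light | detection = fluorescence energy transfer, 422 nm excitation, 530/480 nm emission | measure = loss of energy transfer signal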
RanGTP-Imp inh: disruptors of Ran-importin-beta complex formation – biochemical, FRET, CFP-Ran, YFP-importin-beta, homogeneous, primary screen; cell-free CFP-Ran/YFP-importin-beta FRET ratio; inhibition, % (test concentration not listed); 300,000 tested, 1.1% active; AID 2216;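 active = more than half of the replicate wells show a fall in the fluorescence ratio signal beyond about 16%, limit read from the data, passing the limit was not always enough; inconclusive = exactly half of the replicate wells pass the set limit; inactive = fewer than half of replicates pass the limit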;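 also: 0% = DMSO wells and 100% = Ran loaded with GDP instead of GTP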
Runt-SMMHC FRET: Runt domain-CBFb-SMMHC interaction inhibition; inhibition, % at 20 µM; Cerulean-Runt/Venus-CBFb-SMMHC FRET ratio 530/480, 1 h; AID 1434; 220,000 tested, 0.74% active;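 active = mean inhibition across duplicate retests at 20 µM reaching about 50%, limit read from the data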;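 also: 0% = DMSO wells and 100% = wells with excess untagged CBFb-SMMHC; inhibitors lower the FRET ratio by blocking Runt binding to CBFb-SMMHC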
Hck Nef HTS: inhibitors of human Hck kinase activated by Nef. AID 463187. Recombinant Hck-YEEI plus Nef, Z-Lyte FRET kinase assay. inhibition, % at 20 µM. P08631. 220,000 tested, 0.68% active;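 active = Hck-Nef kinase inhibition above about 50%, limit read from the data; inactive = inhibition below that limit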;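 also: 0% = DMSO with Hck plus Nef and 100% = Hck alone without Nef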
RUNX1 CBFb TR: Runt-CBFb binding inhibition; TR-FRET RUNX1 Runt domain-CBFb binding; shares compounds with Runt-CBFb FRET; AID 1502; inhibition, % at 20 µM; 480 tested, 20% active; in the data active = inhibition above about 40%
YIC FRET counter: counter-screen for RanGTP-importin-beta inhibitors: YIC FRET probe | 1,000 tested, 40% active | Purified YIC probe, intramolecular FRET ratio YFP/CFP | shares compounds with RanGTP-Imp inh | IC50, µM;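 active = fitted half-maximal inhibitory concentration no more than tenfold above the top dose tested; inconclusive = flat fit with 30 to 70% activity, or poor fit; inactive = half-maximal concentration beyond tenfold above the top dose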
Hck-Nef confirm: Hck-Nef kinase inhibition, confirmation; 1,300 tested, 28% active; Recombinant Hck-YEEI:Nef, Z-Lyte FRET kinase assay; calls only at 10 µM; shares compounds with Hck Nef HTS;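 active = average inhibition of at least 50%, with Z-scores no higher than 3 in both the phospho-tyrosine peptide and fluorescence counterscreens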
Starred values were filed as active, the others as inactive; i = inactive; ? = inconclusive; . = no result given.

SMILES	DSG3 Ab inh	p-CIP stab down	Runt-CBFb FRET	RanGTP-Imp inh	Runt-SMMHC FRET	Hck Nef HTS	others
CC(C)c1ccccc1OCC(=O)N1CCCN(C)CC1	103	-9	.	-3	.	.
CCCCCn1c(NC(=O)c2ccco2)c(C(=O)OCC)c2nc3ccccc3nc21	95	-11	30	79*	102*	6
Cc1sc2nc(COC(=O)Cc3ccccc3)[nH]c(=O)c2c1C	.	0	-3	20*	-2	1	YIC FRET counter=>50
C[C@]12CC[C@@H]3c4ccc(O)c(O)c4CC[C@H]3[C@@H]1CC[C@@H]2O	91	-6	54*	?	66*	.	RUNX1 CBFb TR=52*
NC(=O)c1ccc(N=Cc2c(O)n(Cc3ccco3)c(=O)[nH]c2=O)cc1	79*	6	7	-1	1	26
Cc1cc(/C=C2\C(=O)NC(=O)N(c3ccc(F)cc3)C2=O)c(C)n1-c1ccc(C(=O)O)cc1	95	-1	9	18*	-9	19	YIC FRET counter=>50
c1cc2c(cc1N1CCCCC1)C1CC2CCN1 (centres undefined)	108	.	.	.	.	.
Nc1ccc(C2(c3ccc(N)cc3)CN3CCC2CC3)cc1	110	8	0	49*	-2	1	YIC FRET counter=>50
O=C(N/N=C/c1c(O)n(Cc2ccc(F)cc2)c(=O)[nH]c1=O)c1ccccc1	103	-11	1	1	0	7
Cc1ccc(-n2c(O)c(/C=N/NC(=O)c3ccncc3)c(=O)[nH]c2=O)cc1	104	-24	2	0	3	4
CC1CCCCC1NC1CCN(C)CC1 (centres undefined)	108	1	.	5	.	.
O=C(N/N=C/c1c(O)n(-c2ccccc2)c(=O)[nH]c1=O)c1ccncc1	124	-4	3	9	10	2
CCc1ccc(N2C(=O)NC(=O)/C(=C\c3cc(C)n(-c4cc(C(=O)O)cc(C(=O)O)c4)c3C)C2=O)cc1	111	-3	.	19*	.	.	YIC FRET counter=>50
Cc1ccc(-n2c(O)c(/C=N/N3CCCCCC3)c(=O)[nH]c2=O)cc1C	111	-12	2	22*	2	-7	YIC FRET counter=>50
C[C@]1(O)CCC2C3CC[C@H]4C[C@@H](OC(=O)CNC(=O)CN)CC[C@]4(C)C3CC[C@@]21C (some centres undefined)	122	.	.	.	.	.
O=C(Nc1ccc(F)cc1)N1CC2CC(C1)c1cccc(=O)n1C2 (centres undefined)	105	-13	.	21*	-4	-1
O=c1[nH]c(=O)n(-c2cccc3ccccc23)c(O)c1/C=N/N1CCCCCC1	112	-8	0	22*	0	14	YIC FRET counter=>50
CCS(=O)(=O)Nc1cccc(C(=C2CCCCC2)c2cnc[nH]2)c1	105	.	.	.	.	.
COCCOC(=O)c1c(N)n(Cc2ccc(OC)cc2)c2nc3ccccc3nc12	112	-9	52*	9	105*	22	RUNX1 CBFb TR=31
C[C@@H]1CN([C@H](C)CO)C(=O)c2c(c3ccccc3n2C)-c2ccccc2CO[C@H]1CN(C)Cc1ccc2c(c1)OCCN2C	102	.	.	.	.	.
O=[N+]([O-])c1cnc[nH]1	111	.	.	2	.	.
O=c1[nH]c(O)c(/C=C2/C=CC(c3cc(Cl)ccc3Cl)=N2)c(=O)[nH]1	94	-24	115*	38*	80*	29	YIC FRET counter=4*
COCCNC(=O)c1c(N)n(CCC(C)C)c2nc3ccccc3nc12	101	5	43	82*	59*	64*	Hck-Nef confirm=i
COCCCn1c(N)c(C(=O)OCCOC)c2nc3ccccc3nc21	99	-16	81*	?	116*	38	RUNX1 CBFb TR=25
CCN(CC)c1ccc(N=Cc2c(O)n(Cc3ccco3)c(=O)[nH]c2=O)cc1	.	-1	-130	-35	-237	-45
SMILES	DSG3 Ab inh	p-CIP stab down	Runt-CBFb FRET	RanGTP-Imp inh	Runt-SMMHC FRET	Hck Nef HTS	others
O=C(Nc1ccc(Cl)c(Cl)c1)c1ccco1	115	5	.	3	.	.
O=C(NCCO)c1nsnc1NCCCl	100	10	56*	-1	-7	10	RUNX1 CBFb TR=25
Cc1c(OC(=O)N(C)C)ccc2c1O/C(=C\c1ccco1)C2=O	119	0	.	30*	.	.	YIC FRET counter=12*
O=C(N/N=C/c1c(O)n(-c2ccccc2)c(=S)[nH]c1=O)c1ccccc1	94	-4	14	3	23	15
C[C@]12CC[C@H](O)CC1=CCC1C2CC[C@@]2(C)C1C[C@@H]1CC(=O)O[C@@H]12 (some centres undefined)	91	.	.	.	.	.
Oc1ccccc1-[n+]1c(-c2ccccc2)cc(-c2ccccc2)cc1-c1ccccc1	113	.	.	8	.	.
CCOC(=O)c1c(N)n(CCCOC(=O)c2ccco2)c2nc3ccccc3nc12	107	-22	72*	23*	116*	30	RUNX1 CBFb TR=23;YIC FRET counter=24*
CC(C)OC(=O)c1c(N)n(Cc2ccco2)c2nc3ccccc3nc12	?	.	.	?	.	34
CCC1(C(=O)c2ccc(C)cc2)C2c3ccccc3OC(=O)C21C(=O)O (centres undefined)	106	-13	1	0	1	-20
O=c1[nH]c(=O)n(-c2cccc3ccccc23)c(O)c1/C=N/N1CCCCC1	.	3	-1	4	5	24
NC(N)=N/N=C/c1ccc(N(c2ccccc2)c2ccccc2)cc1	101	-3	.	23*	.	.	YIC FRET counter=>50
CCCNC(=O)c1c(N)n(Cc2ccco2)c2nc3ccccc3nc12	.	-9	52*	93*	59*	29	RUNX1 CBFb TR=23
O=S1(=O)CC2(N3CCOCC3)CCCCCCC21 (centres undefined)	90	-4	80*	?	1	0	RUNX1 CBFb TR=-10
CC(C)OCCCNC(=O)c1c(N)n(Cc2cccs2)c2nc3ccccc3nc12	100	14	16	80*	81*	44
CCCCn1c(O)c(/C=C/C=Nc2ccccc2)c(=O)[nH]c1=O	97	-9	47	41*	64*	4
O=C(/C=C/c1c[nH]c2ccccc12)c1c(O)n(CCc2ccccc2)c(=O)[nH]c1=O	141	-364	-56	31*	-90	-17
CCCCn1c(=O)c(C(=O)NCc2ccccc2)c(O)c2ccccc21	127	0	.	8	.	.
Cn1c(O)c(/C=N/N2CCCCC2)c(=O)[nH]c1=O	105	4	-1	5	4	0
